# SUMO HTRF inh: SUMOylation inhibition | HTRF SUMOylation assay, SAE1/SAE2 + UBC9, in vitro | inhibition, % at 35 µM | hit rate 0.36% among 290,000; in the data active = inhibition above about 50%, passing the limit was not always enough
# Target sequence (P63279 whole entry, looked up): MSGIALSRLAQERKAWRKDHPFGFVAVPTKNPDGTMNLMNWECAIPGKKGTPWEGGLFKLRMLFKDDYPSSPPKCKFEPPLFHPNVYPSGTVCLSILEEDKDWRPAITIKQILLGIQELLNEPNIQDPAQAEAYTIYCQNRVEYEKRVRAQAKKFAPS
# IMP-1 inhibitor: inhibitors of Pseudomonas aeruginosa IMP-1 metallo-beta-lactamase; purified IMP-1, nitrocefin hydrolysis, epi-absorbance fluorescence; inhibition, % at 5.6 µM; hit rate 0.45% among 290,000; AID 1556;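 active = inhibition above the mean plus 3 SD of all compounds in the same screening run, cut at about 4.5% in these data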;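 note: 0% = IMP-1 with DMSO and 100% = DMSO wells lacking enzyme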
#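 Material – recombinant IMP-1 enzyme, purified · Amount – IMP-1 0.2 nM before substrate addition · Medium – HEPES buffer pH 7.1 with ZnSO4 and Brij 35 · Timing – 25 °C, 15 min preincubation, 25 min reaction · Measured by – plate fluorescence quenching by hydrolysis product, ex 480/em 530 nm · Read-out – percent enzyme inhibition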
# FID counter: displaces DNA intercalator in HCV helicase counter-screen; DNA fluorescent intercalator displacement, fluorescence; inhibition, % at 7.9 µM; hit rate 0.17% among 290,000; AID 1845; in the data active = inhibition above about 37%;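 note: 0% = vehicle and 100% = reference compound; higher means more ethidium bromide displaced from hairpin DNA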
# VIM-2 inh: blocks Pseudomonas aeruginosa VIM-2 metallo-beta-lactamase | purified VIM-2, nitrocefin hydrolysis, epi-absorbance fluorescence | inhibition, % at 5.6 µM | hit rate 0.89% among 290,000;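 active = inhibition above the mean of all tested compounds plus 3 SD, cutoff set per screening run, cut at about 7.5% in these data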;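 note: red hydrolysis product quenches plate fluorescence so inhibitors raise well fluorescence; 0% = enzyme with DMSO and 100% = DMSO without enzyme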
# HCV NS3 hel inh: HCV NS3 helicase inhibition | NS3 helicase DNA unwinding, Cy5 molecular beacon fluorescence | AID 1800 | inhibition, % at 10.9 µM | hit rate 0.56% among 290,000;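 active = inhibition above the mean of all tested compounds plus 3 SD, set per campaign, cut at about 35% in these data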;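 note: 0% = DMSO wells and 100% = thioflavine S control wells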
#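 Control set: DMSO versus 110 µM thioflavine S; Material: NS3 helicase fragment of HCV; Measured by: Cy5 fluorescence at 0 and 60 min, beacon hairpin quenching; Read-out basis: percent inhibition from t60/t0 fluorescence ratio; Times: reaction time 60 min, 25 °C; Repeats: single replicate; Compound dosing: single dose, 10.9 µM nominal final, DMSO 0.8% final.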
# Starred values were filed as active, the others as inactive; nt = no result given. In the library only some 2.1% were active in any assay of this set; here they are far more common.
SMILES,SUMO HTRF inh,IMP-1 inhibitor,FID counter,VIM-2 inh,HCV NS3 hel inh
O=C1/C(=C/c2ccncc2)SC(=S)N1Cc1ccccc1,-9,6.2*,-3,1,5
COc1cccc(C2C(C(=O)c3cccs3)=C(O)C(=O)N2c2cc(C)on2)c1 (stereo not given),21,-3,-5,-1,12
N=c1c(C(=O)NCC2CCCO2)cc2c(=O)n3ccccc3nc2n1Cc1ccc(Cl)cc1 (stereo not given),14,3,15,9.9*,-18
CCNc1ccc(Br)cc(C(=O)/C=C/c2ccccc2Cl)c1=O,nt,11*,-19,0,29
CC1(C)CC(=O)C2=C(C1)OC(N)=C(C#N)C2CCc1ccccc1 (stereo not given),-17,4.7*,-23,1,33
CC(Oc1ccc2c3c(c(=O)oc2c1)CCC3)C(=O)NCCN1CCOCC1 (stereo not given),-4,-2,-3,12*,12
Cc1ccc2nc3c(c(N)c2c1)CCN3C,17,-3,42*,-1,-7
CCn1c(=O)c2cc(C(=O)NCCC(C)C)sc2c2ccccc21,-4,-2,-22,5,-7
CN(C)CCCN(C(=O)c1ccc(S(=O)(=O)N2CCc3ccccc3C2)cc1)c1nc2ccc(F)cc2s1,7,0,41*,-2,-38
COC(=O)COc1c(/C=C\c2nc(O)c([N+](=O)[O-])c(=O)[nH]2)cccc1OC,18,-3,-5,0,5
COc1ccc(Cl)cc1S(=O)(=O)NC(C)C(=O)NCc1ccncc1 (stereo not given),-1,-2,-5,-3,-3
Cc1ccc2c(c1)c1ccc3c(c1n2C)C(=O)C=CC3=O,19,-1,-5,12*,14
Cc1ccc2oc(=O)c3cc(C(=O)NCCCN4CCCCCC4)sc3c2c1,-3,1,20,9.6*,-32
O=C(CSc1nc2ccccc2s1)NNC(=S)Nc1ccccc1,-45,-4,-11,9.7*,14
O=C(O)/C=C\c1cn(-c2ccccc2)nc1-c1cc2ccccc2o1,59*,-2,-14,-2,-8
CCOC(=O)c1cnc(-n2nc(C)cc2C)nc1NC1CCCC1,11,-4,-28,8.4*,-26
CCOc1ccccc1NC(=O)CCCn1cc([N+](=O)[O-])cn1,9,-5,14,-7,4
Cc1nc2c3cc(Cl)ccc3n(CCN3CCCCC3)c2s1,6,5.1*,39*,5,4
Cc1ccc(C(=O)N/C(=C/c2ccc(F)cc2)C(=O)NCc2ccncc2)cc1,-6,0,0,-3,5
COC(=O)c1sc(-c2cccs2)cc1N,14,13*,2,3,28
Nc1nc(-c2cccs2)c(CC(=O)O)s1,28,-2,-8,-2,2
COc1ccccc1C(c1nnnn1CS(=O)(=O)c1ccc(C)cc1)N1CCSCC1 (stereo not given),6,-4,6,-3,18
COc1ccccc1NC(=O)c1sc2ncn(CC(=O)Nc3ccccc3)c(=O)c2c1C,51*,-1,-8,-2,3
O=C(CCN1CCN(c2ccccc2)CC1)N/N=C/c1ccc(O)c(O)c1O,76*,0,-16,-3,18
C=CCOc1c(Br)cc(/C=N/Nc2ccc(C(=O)O)cc2)cc1OCC,5,-3,-22,-3,6
SMILES,SUMO HTRF inh,IMP-1 inhibitor,FID counter,VIM-2 inh,HCV NS3 hel inh
Cc1ccccc1NC(=O)CSc1nc(N)c(C#N)c(-c2cccs2)c1C#N,-11,12*,2,-4,2
Cc1ccc(-c2nn3c(C)nnc3c3ccccc23)cc1S(=O)(=O)NCc1ccccc1,14,-1,-15,-1,14
COc1ccc(CCNC(=O)CCc2cn(C)c3ccccc23)c(OC)c1OC,19,-1,-28,0,2
Nc1cccc2c1C(=O)N(C(=O)c1ccc(Cl)c(S(=O)(=O)N3CCCCCC3)c1)C2=O,22,4.8*,-17,-2,1
COc1cc(C(=O)NS(=O)(=O)c2ccccc2C)ccc1Cc1cn(C)c2ccc(NC(=O)OC3CCCC3)cc12,72*,1,-8,-1,7
Cc1oc(-c2ccc3c(c2)OCCO3)cc1C(=O)NC(Cc1ccccc1)C(=O)O (stereo not given),14,-2,-32,0,6
O=C(NN1C(=O)C2C(c3ccccc3)C=CC(c3ccccc3)C2C1=O)c1cccc(Br)c1 (stereo not given),-18,21*,-15,3,-5
Cc1ccc(NC(=O)CCc2c(C)nc3ncnn3c2C)nc1,6,5.2*,-5,1,6
COc1cccc(-c2nc(N3CCCCC3C)c3ccccc3n2)c1O (stereo not given),-26,-1,-3,-2,-9
COc1cc([N+](=O)[O-])ccc1-c1ccc(/C=N/NC(=O)c2ccccc2O)o1,38,-4,1,-4,2
Nc1nnc(-c2cc3c(ccc4ccccc43)oc2=O)s1,66*,-2,4,2,-10
CN(C)c1nc(Cl)nc(N(C#N)CCOc2ccccc2)n1,3,-4,-16,-2,12
CC12CCC(=O)N1C(C(=O)Nc1cccc(F)c1)CS2 (stereo not given),2,-2,-3,2,9
C=CCNc1nc(NC(C)(C)CO)nc(OC)n1,6,-4,-4,-2,-3
Cc1cc(C)nc(-n2nc(C)cc2NC(=O)CN2CCC(C)CC2)n1,6,-1,-13,9.0*,8
C=C(C)Cn1c(CN(C)Cc2ccccc2)nc2c1c(=O)n(C)c(=O)n2C,-4,-5,-37,1,4
Cc1cccn2c(=O)c3cc(C(=O)N4CCCCC4)sc3nc12,24,-2,-26,12*,-4
COC(=O)C(Cc1ccccc1)NC(=O)CC(C)CC(=O)Nc1ccc(C)cc1 (stereo not given),1,-2,-36,0,-1
O=C(Nc1ccc(-c2cn3ccccc3n2)cc1)c1cccs1,45,6.4*,6,-4,7
CS(=O)(=O)Cc1ccc(C(=O)N(CCc2ccccc2)Cc2ccccc2)cc1,7,-3,-50,-1,-12
CN1CCN(c2ncnc3c2sc2nc(N4CCOCC4)c4c(c23)CCC4)CC1,nt,-3,0,7,3
Cc1cc(C)c(C(=O)C(C)OC(=O)c2ccccn2)cc1C (stereo not given),21,-2,-14,0,7
Nc1nc(NCCCN2CCOCC2)nc(Nc2cccc(F)c2)c1[N+](=O)[O-],-14,-4,16,9.7*,-40
COC(=O)c1c(N)n(-c2ccc(N3CCOCC3)cc2)c2nc3ccccc3nc12,52*,nt,nt,nt,nt

# High-throughput results (PubChem BioAssay)
